Bioassay records (PubChem BioAssay)
T cell HTS: T cell immune modulators affecting CD8 T cell-vesicle binding; 2C CD8+ T cell-vesicle binding, flow cytometry; stronger effect = lower value; response (vesicle binding), % at 7 µM; 330,000 compounds, 0.068% hits;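 active means response, share of CD8 T cells binding vesicles, and their 90th percentile fluorescence all below set limits, cut at about 80% in these data, passing the limit was not always enough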;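 further: values below 100% mean blocked vesicle binding to the CD8+ T cells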
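Benchmarks: naked versus QL9-loaded vesicles / Assay system: purified 2C TCR transgenic mouse naive CD8+ T cells / Technique: high-throughput flow cytometry with anti-B7-1 and anti-CD8 staining / Timing: Cell–vesicle co-incubation 1.5 h at 37 °C, staining 20 min on ice / Read-out: percent CD8+ FL2 mean versus row control / Probe or stimulus: QL9-loaded Drosophila micro-vesicles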
Pemphigus Ab inh: blocks pemphigus antibody binding to human desmoglein-3; DSG3-coupled beads, scFv-anti-DSG3-GFP binding, flow cytometry; stronger effect = lower value; 310,000 compounds, 0.48% hits; P32926; binding (percent of control), % at 10 µM;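 active means binding more than 3 SD below its plate's average and above zero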
Target sequence (P32926 whole entry, looked up): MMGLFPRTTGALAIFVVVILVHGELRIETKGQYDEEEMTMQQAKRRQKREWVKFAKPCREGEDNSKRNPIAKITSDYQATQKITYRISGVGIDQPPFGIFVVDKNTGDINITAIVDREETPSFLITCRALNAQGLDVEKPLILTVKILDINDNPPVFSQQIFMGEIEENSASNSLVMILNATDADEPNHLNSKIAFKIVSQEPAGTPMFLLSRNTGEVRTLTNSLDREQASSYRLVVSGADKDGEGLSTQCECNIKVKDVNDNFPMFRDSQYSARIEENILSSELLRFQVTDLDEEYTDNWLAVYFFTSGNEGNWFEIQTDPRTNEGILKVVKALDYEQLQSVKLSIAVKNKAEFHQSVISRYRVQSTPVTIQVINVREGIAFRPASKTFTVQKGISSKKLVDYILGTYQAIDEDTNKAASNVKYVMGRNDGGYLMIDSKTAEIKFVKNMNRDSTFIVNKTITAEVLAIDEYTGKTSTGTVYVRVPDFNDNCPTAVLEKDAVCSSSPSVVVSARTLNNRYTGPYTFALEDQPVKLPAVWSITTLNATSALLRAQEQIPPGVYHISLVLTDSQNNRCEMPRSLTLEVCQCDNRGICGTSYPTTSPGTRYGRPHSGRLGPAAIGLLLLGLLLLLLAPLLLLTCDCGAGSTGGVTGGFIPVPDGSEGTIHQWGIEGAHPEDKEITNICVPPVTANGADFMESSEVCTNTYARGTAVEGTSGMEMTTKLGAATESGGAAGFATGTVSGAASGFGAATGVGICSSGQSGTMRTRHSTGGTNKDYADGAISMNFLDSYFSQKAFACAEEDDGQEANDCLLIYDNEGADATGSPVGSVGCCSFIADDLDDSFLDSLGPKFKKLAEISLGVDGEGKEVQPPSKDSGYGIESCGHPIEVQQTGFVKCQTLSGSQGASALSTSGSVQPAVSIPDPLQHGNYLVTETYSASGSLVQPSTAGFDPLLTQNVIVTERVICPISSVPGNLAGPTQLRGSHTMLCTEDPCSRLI
CHT inh: inhibits the human high affinity choline transporter; B-score at 10 µM; 310,000 compounds, 0.86% hits; AID 488975; Q9GZV3; CHT-expressing cells, membrane potential dye, choline response; stronger effect = lower value;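 active means B-score over 3 SD under the library average, and starting fluorescence ratio not unusually high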;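 further: choline stimulus applied at its EC90 after an EC20 pre-addition; B-score computed on integrated fluorescence ratio after choline addition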
GPR7 antagonist: blocks human GPR7 receptor signaling | P48145 | GPR7-expressing cells, fluorescence antagonist assay | inhibition, % at 4.4 µM | 290,000 compounds, 1.1% hits; in the data active means inhibition above about 16%, passing the limit was not always enough;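 further: cells stimulated with the agonist NPW; 0% = agonist with vehicle and 100% = vehicle without agonist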
CHT PAM: allosterically activates the human high affinity choline transporter | B-score at 10 µM | Q9GZV3 | CHT-expressing cells, membrane potential dye, choline EC20; stronger effect = higher value; LV-AA mutant CHT in HEK293 cells | 310,000 compounds, 0.49% hits;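 active means initial fluorescence not abnormally high and integrated response B-score, plate-corrected, over 3 SD above library mean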
pCIP destab: compounds decreasing mouse p/CIP protein stability; F442A p/CIP-EGFP cells, EGFP fluorescence, 16 h; decrease of EGFP signal, % at 10 µM; 290,000 compounds, 0.01% hits;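 active means EGFP signal decrease of at least 30% at 10 µM or well 3 SD below plate mean, unless failing retest; inactive means the rest, including hits failing retest or dose response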
CHT activ conf: confirmation of human choline transporter (CHT) activators | 2,500 compounds, 91% hits | AID 504833 | activation, % at 10 µM | CHT-expressing cells, membrane potential dye fluorescence (FDSS); % of choline EC20–EC90 response window; HEK293 expressing CHT LV-AA mutant; choline added at its EC20 | shares compounds with CHT PAM;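 active means primary screen active, with duplicate mean activation above negative control mean plus 3 SD, cut at about 11% in these data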
HEK293 MP dye: activity in parental HEK293 cells lacking CHT; shares compounds with CHT PAM; membrane potential dye fluorescence (FDSS); measured after EC20 choline addition; ratio readout change at 10 µM, hits read low; 2,500 compounds, 62% hits; AID 623908;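 active means duplicate-averaged ratio beyond 3 SD from buffer wells, up or down, though filed actives are nearly all decreases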
Starred values were filed as active, the others as inactive; i = inactive; nt = no result shown; ! = not confirmed by another sample. In the library only some 2.3% were active in any assay of this set; here they are far more common.

SMILES	T cell HTS	Pemphigus Ab inh	CHT inh	GPR7 antagonist	CHT PAM	pCIP destab	CHT activ conf	HEK293 MP dye
Cc1ccc(-c2nn3c(C)nnc3s2)cc1NC(=O)c1cccnc1	431.5	107.4	i	-10.6	8.27*	12.2	58.7*	-54.4*
O=C(Nc1ccc(C(=O)O)cc1)Nc1ccc([N+](=O)[O-])cc1	188.9	98.2	i	-13.4	i	-4.5	nt	nt
COc1ncnc2c1ncn2CCCNCc1ccc2c(c1)OCO2	nt	102.5	nt	nt	nt	nt	nt	nt
COc1ccc(CNCC(O)(c2ccc(Cl)cc2)c2ccc(Cl)cc2)cc1OC	148.8	101.7	i	22.8	i	-9.6	nt	nt
Fc1ccc(C2=CC(c3ccco3)n3ncnc3N2)cc1 (centres undefined)	260.5	103.5	i	1.7	i	1.9	nt	nt
CCN(CC)CCCNc1cc(C)nc2cc(-c3cccs3)nn12	682.0	93.5	i	-4.5	9.09*	-0.1	62.0*	-84.2*
COC1=C(Nc2ccc(O)cc2)C(=O)c2ccccc2C1=O	604.0	97.6	i	1.0	i	-16.3	29.0*	-78.1*
COc1cccc(C(=O)C2CCCN(Cc3cccn3-c3ccccn3)C2)c1 (centres undefined)	319.8	101.2	i	16.6	9.65*	-13.3	45.7*	-25.6*
CCCCN(CCCC)CP(=O)(c1ccccc1)c1ccccc1	213.1	102.6	i	20.0	8.87*	-15.9	30.5*	i
CCN1CCN(c2c(Cl)cccc2NC(=O)c2ccc([N+](=O)[O-])cc2)CC1	349.4	99.0	i	-3.2	11.7*	-9.3	53.3*	-66.8*
O=C(COc1ccc2c(c1)oc(=O)c1ccccc12)NCC1CCC(C(=O)O)CC1 (centres undefined)	376.4	nt	i	5.5	6.32*	-8.4	31.8*	-20.4*
CC1=CC2=NC(=O)/C(=C\c3cc(C)n(-c4ccccc4F)c3C)C(=N)N2O1	114.5	119.3	i	2.0	i	-14.8	nt	nt
CCOc1ccc(NC2=C(OC)C(=O)c3ccccc3C2=O)cc1	240.8	100.7	i	-5.5	i	-18.7	13.6*	-66.6*
CC1(C)CC(=O)C=C(c2ccc(-c3cnc4ccccc4c3)cc2)C1=O	nt	97.6	nt	nt	nt	nt	nt	nt
CCCCN1C(=O)C(CC(=O)NC2CCCCC2)CC(C(=O)N(C(C)C)C(C)C)=C1C (centres undefined)	nt	102.5	nt	nt	nt	nt	nt	nt
O=C(NC(=S)Nc1cccc(O)c1)C12CC3CC(CC(C3)C1)C2	nt	98.2	nt	nt	nt	nt	nt	nt
CC(C)CC(c1nnnn1C(C)(C)C)N1CCN(C2CCCC2)CC1 (centres undefined)	223.6	91.4	i	17.8*	6.64*	-7.8	14.6*	i
O=C1c2nc3cc(-c4ccco4)[nH]n3c(=O)c2CN1Cc1ccccc1	375.8	107.5	i	-9.0	6.97*	-15.3	29.7*	-55.2*
C[C@H](NC(=O)c1ncn2c1c(=O)[nH]c1ccc(Br)cc12)c1ccccc1	nt	101.2	nt	nt	nt	nt	nt	nt
CCN(CC)CCN(Cc1cc2ccc(C)c(C)c2[nH]c1=O)C(=S)NCc1ccco1	242.6	101.3	i	17.4	i	-4.6	16.3*	-24.9*
COc1ccccc1-n1c(-c2ccccc2)c[n+]2c1CCc1ccccc1-2	353.5	112.6	i	28.1*	11.3*!	-8.5	32.3*	i
Cc1cccc(COCC(Cc2ccccc2)N2CCN(C(=O)c3ccc(C(F)(F)F)cc3)CCC2=O)c1 (centres undefined)	376.4	102.9	i	-6.2	i	2.1	34.8*	i
CCOC(=O)C1(CCOc2ccccc2)CCN(Cc2cc(OC)ccc2OC)CC1	154.8	122.9	i	9.4	i	-0.9	30.0*	i
COc1cc(OC)c(C(=O)OCC(=O)N2CCN(S(=O)(=O)c3ccc(C)cc3C)CC2)cc1OC	nt	99.2	nt	nt	nt	nt	nt	nt
Nn1c(-c2cccc(O)c2)nnc1-c1cccc(O)c1	nt	89.5	nt	nt	nt	nt	nt	nt
SMILES	T cell HTS	Pemphigus Ab inh	CHT inh	GPR7 antagonist	CHT PAM	pCIP destab	CHT activ conf	HEK293 MP dye
CCCOc1c(OC)cccc1C1CC(=O)Nc2cc3c(cc21)OCCO3 (centres undefined)	380.3	101.3	i	1.4	i	-14.3	9.6	i
Cc1cc(Cl)ccc1OC(C)C(=O)NCCc1ccc2c(c1)OCCO2 (centres undefined)	281.0	102.1	i	3.7	i	-14.4	8.9	i
Cc1ccc(S(=O)(=O)Nc2nc3ccccc3s2)cc1	318.5	107.2	i	-9.1	i	-0.7	nt	nt
COc1cccc(N2CCN(C(=O)c3ccc(CS(=O)c4ccccc4Cl)o3)CC2)c1 (centres undefined)	175.2	100.0	i	16.4	i	-9.8	50.2*	i
CCc1cccc(C)c1NC(=O)COC(=O)Cc1ccccc1	nt	94.9	nt	nt	nt	nt	nt	nt
CCC1CCCCN1CC(O)Cn1c2ccccc2n2c(=O)cc(C)c(C#N)c12 (centres undefined)	223.1	102.6	i	11.7	7.7*	-8.7	39.5*	-27.9*
Cc1ccc(C(C)C)c(OCC(=O)Nc2ccc3c(c2)nc(CCN2CCCCC2)n3C)c1	489.6	103.0	i	8.0	i	-5.1	24.7*	-26.9*
Cc1nccn1CCCN1C(=O)CNC1=S	323.5	86.9	i	3.0	i	12.7	nt	nt
Cc1ccc([N+](=O)[O-])c(C(=O)N/N=C/c2cccnc2)c1	i	115.7	i	-5.2	i	0.3	60.8*	-40.6*
Cc1noc(C)c1CCC(=O)Nc1cc(C(=O)O)ccc1Cl	nt	100.4	nt	nt	nt	nt	nt	nt
CCC(=Nc1ccccc1OC)C1=C(O)CC(c2ccccc2)CC1=O (centres undefined)	271.4	105.7	i	-1.7	11.7*	6.1	32.0*	i
O=C(NCCc1ccc(Cl)cc1)c1nnc(Cc2ccc(Cl)cc2)o1	i	84.4	i	-5.9	i	0.6	nt	nt
CCSc1nnc(NC(=O)C2CCCN(C(=O)c3ccc(Cl)cc3)C2)s1 (centres undefined)	nt	94.6	nt	nt	nt	nt	nt	nt
Cc1cc(C)n2nc(-c3cccnc3)nc2n1	337.0	112.3	i	-7.5	i	-4.3	48.4*	-50.6*
